# Measured values as given in ChEMBL document CHEMBL3608303, “Discovery of novel potent and selective ligands for 5-HT2A receptor with quinazoline scaffold” (Bioorg Med Chem Lett, 2015).
# Columns and labels:
# [1] = biological target: T1, 5-hydroxytryptamine receptor 2A (Homo sapiens, UniProt P28223); assay: Displacement of [3H]ketanserin hydrochloride from 5-HT2A receptor (unknown origin) expressed in HEK293 cell membranes incubated for 15 mins by liquid scintillation spectrometry
# [2] = biological target: T1, 5-hydroxytryptamine receptor 2A; assay: Displacement of [3H]ketanserin hydrochloride from 5-HT2A receptor (unknown origin) expressed in HEK293 cell membranes incubated for 15 mins by liquid scintillation spectrometry relative to control; set-up: concentration or dose not given beside the values
# In short: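 [3H]-Ketanserin displacement at 5-HT2A, first run as percent displacement of radioligand by a 10 μM test concentration.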
# D(2) dopamine receptor = D(2) dopamine receptor (Homo sapiens, UniProt P14416); assay: Displacement of [3H]-spiperone from dopamine D2 receptor (unknown origin) expressed in HEK293 cell membranes incubated for 15 mins by liquid scintillation spectrometry
# Sequence of D(2) dopamine receptor (P14416 whole entry): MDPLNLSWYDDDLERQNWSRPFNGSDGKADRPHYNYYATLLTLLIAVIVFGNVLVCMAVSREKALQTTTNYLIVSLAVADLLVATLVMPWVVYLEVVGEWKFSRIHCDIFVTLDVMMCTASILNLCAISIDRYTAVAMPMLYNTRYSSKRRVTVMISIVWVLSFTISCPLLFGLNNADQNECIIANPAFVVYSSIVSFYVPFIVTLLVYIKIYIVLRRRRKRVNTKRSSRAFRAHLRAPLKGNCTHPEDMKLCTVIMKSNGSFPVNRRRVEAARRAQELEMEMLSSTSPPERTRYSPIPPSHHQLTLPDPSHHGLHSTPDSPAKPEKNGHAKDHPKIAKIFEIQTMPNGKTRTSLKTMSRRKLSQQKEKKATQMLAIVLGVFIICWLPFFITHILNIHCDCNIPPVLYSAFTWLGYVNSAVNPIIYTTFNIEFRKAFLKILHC
# D(1A) dopamine receptor [3] = biological target: T2, D(1A) dopamine receptor (Homo sapiens, UniProt P21728); conditions: hek293
# T2 sequence (P21728 whole entry): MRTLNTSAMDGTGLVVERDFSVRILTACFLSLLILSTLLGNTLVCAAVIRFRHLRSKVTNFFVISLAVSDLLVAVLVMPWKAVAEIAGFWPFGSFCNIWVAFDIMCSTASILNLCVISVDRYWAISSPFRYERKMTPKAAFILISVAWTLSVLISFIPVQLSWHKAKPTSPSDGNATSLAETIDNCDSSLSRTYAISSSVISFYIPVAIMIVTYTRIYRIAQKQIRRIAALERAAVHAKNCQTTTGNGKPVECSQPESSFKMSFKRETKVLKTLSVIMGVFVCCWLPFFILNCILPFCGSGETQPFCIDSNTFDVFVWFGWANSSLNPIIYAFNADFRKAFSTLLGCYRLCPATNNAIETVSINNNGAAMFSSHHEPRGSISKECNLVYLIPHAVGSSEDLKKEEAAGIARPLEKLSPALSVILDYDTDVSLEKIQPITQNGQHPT
# D(3) dopamine receptor = D(3) dopamine receptor (Homo sapiens, UniProt P35462); assay: Displacement of [3H]-spiperone from dopamine D3 receptor (unknown origin) expressed in HEK293 cell membranes incubated for 15 mins by liquid scintillation spectrometry
# Sequence of D(3) dopamine receptor (P35462 whole entry): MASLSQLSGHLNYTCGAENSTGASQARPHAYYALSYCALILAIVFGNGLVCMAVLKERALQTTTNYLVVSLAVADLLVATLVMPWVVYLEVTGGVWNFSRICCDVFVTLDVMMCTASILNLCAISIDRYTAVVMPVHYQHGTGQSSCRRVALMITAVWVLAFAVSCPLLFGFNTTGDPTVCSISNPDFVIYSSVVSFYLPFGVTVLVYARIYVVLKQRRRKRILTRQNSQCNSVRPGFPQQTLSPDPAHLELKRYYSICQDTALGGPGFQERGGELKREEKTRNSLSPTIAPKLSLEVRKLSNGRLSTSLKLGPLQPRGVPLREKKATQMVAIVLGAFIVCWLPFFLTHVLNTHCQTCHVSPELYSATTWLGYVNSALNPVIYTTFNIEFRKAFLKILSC
# [4] = biological target: T3, 5-hydroxytryptamine receptor 1A (Homo sapiens, UniProt P08908); assay: (§1) Displacement of [3H]-8-OH-DPAT from 5-HT1A receptor (unknown origin) expressed in HEK293 cell membranes incubated for 15 mins by liquid scintillation spectrometry
# T3 sequence (P08908 whole entry): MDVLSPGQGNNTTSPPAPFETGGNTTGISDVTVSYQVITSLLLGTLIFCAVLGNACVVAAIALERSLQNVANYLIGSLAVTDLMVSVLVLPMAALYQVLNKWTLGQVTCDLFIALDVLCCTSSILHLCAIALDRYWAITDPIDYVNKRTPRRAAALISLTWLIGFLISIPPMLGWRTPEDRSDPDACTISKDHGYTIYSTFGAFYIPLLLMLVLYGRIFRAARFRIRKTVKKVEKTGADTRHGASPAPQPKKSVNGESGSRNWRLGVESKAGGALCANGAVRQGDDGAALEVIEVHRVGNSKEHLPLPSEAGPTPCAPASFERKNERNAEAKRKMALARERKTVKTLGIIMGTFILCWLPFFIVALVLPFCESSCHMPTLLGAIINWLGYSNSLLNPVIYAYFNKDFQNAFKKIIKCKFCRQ
# [5] = biological target: T1, 5-hydroxytryptamine receptor 2A; assay: Agonist activity at 5-HT2A receptor (unknown origin) expressed in HEK293 cell membranes assessed as induction of [35S]-GTPgammaS binding incubated for 30 mins by liquid scintillation counting method; assay type: functional
# [6] = biological target: T1, 5-hydroxytryptamine receptor 2A; assay type: functional, cell-based, HEK293
# [7] = biological target: T4, 5-hydroxytryptamine receptor 1A (Homo sapiens) (UniProt P08908); assay: as §1; set-up: concentration or dose not given beside the values
# T4 sequence (whole entry): T3 sequence (P08908 whole entry)
# D(1A) dopamine receptor [8] = biological target: T2, D(1A) dopamine receptor; assay: Displacement of [3H]-SCH-23390 from dopamine D1 receptor (unknown origin) expressed in HEK293 cell membranes incubated for 15 mins by liquid scintillation spectrometry
# T1 sequence (P28223 whole entry): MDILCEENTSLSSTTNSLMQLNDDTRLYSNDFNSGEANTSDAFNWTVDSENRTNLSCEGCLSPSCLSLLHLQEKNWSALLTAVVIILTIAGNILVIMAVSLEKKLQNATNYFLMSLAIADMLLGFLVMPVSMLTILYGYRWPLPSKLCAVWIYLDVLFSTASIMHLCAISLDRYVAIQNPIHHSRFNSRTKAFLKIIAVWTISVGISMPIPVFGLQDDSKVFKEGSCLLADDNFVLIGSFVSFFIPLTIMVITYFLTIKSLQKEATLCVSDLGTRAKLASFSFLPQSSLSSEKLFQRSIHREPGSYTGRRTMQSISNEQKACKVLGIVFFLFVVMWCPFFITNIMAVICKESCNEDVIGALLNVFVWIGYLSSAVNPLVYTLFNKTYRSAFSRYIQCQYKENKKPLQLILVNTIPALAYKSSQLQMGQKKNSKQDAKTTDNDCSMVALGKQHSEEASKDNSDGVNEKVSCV
SMILES,Ki [1],inhibition [2],Ki (D(2) dopamine receptor),Ki (D(1A) dopamine receptor [3]),Ki (D(3) dopamine receptor; read-out: Ki),Ki [4],EC50 [5],IC50 [6],Ki (D(3) dopamine receptor; hek293),inhibition (D(3) dopamine receptor),inhibition [7],inhibition (D(1A) dopamine receptor [8]),inhibition (D(2) dopamine receptor)
COc1ccc(Nc2nc(N3CCN(CCO)CC3)nc3ccccc23)cc1,1.36 µM,> 90%,,,,,,,,,,,
CC(C)(C)[C@@]1(O)CCN2C[C@@H]3c4ccccc4CCc4cccc(c43)[C@H]2C1,,> 90%,,,,,,,,,,,
OCCN1CCN(c2nc(Nc3ccc(Br)cc3)c3ccccc3n2)CC1,0.092 µM,,Not Active,Not Active,0.571 µM,Not Active,Not Active,27.7 µM,,,,,
COc1ccc(Nc2nc(N3CCN(CCO)CC3)nc3ccccc23)c(OC)c1,0.594 µM,> 90%,Not Active,Not Active,,Not Active,,,Not Active,,,,
Cc1ccc(Nc2nc(N3CCN(CCO)CC3)nc3ccccc23)c(C)c1,0.268 µM,> 90%,Not Active,Not Active,,,,,,39%,81.2%,,
Clc1ccc(Nc2nc(N3CCOCC3)nc3ccccc23)cc1,,45.3%,,,,,,,,,16.7%,-9.36%,
CC(C)c1ccc(Nc2nc(N3CCNCC3)nc3ccccc23)cc1,0.0421 µM,> 90%,,,,,,,,22.5%,84.3%,94.8%,14%
Fc1ccccc1Nc1nc(N2CCNCC2)nc2ccccc12,0.07 µM,> 90%,Not Active,Not Active,,Not Active,Not Active,,,22.5%,,,
OCCN1CCN(c2nc(Nc3ccc(I)cc3)c3ccccc3n2)CC1,0.383 µM,> 90%,,,,,,,,,,,
OCCN1CCN(c2nc(Nc3ccc(F)cc3)c3ccccc3n2)CC1,0.12 µM,,Not Active,Not Active,,Not Active,Not Active,21.3 µM,,49.3%,,,
Clc1ccc(Nc2nc(N3CCNCC3)nc3ccccc23)cc1,0.014 µM,,,,,,Not Active,1.66 µM,,78.8%,88.6%,83.9%,71.4%
Fc1ccccc1Nc1nc(N2CCOCC2)nc2ccccc12,0.184 µM,> 90%,Not Active,Not Active,,Not Active,,,,,,,
OCCN1CCN(c2nc(Nc3cccc(O)c3)c3ccccc3n2)CC1,0.0834 µM,> 90%,Not Active,Not Active,,Not Active,Not Active,9.12 µM,,11.7%,,,
OCCN1CCN(c2nc(Nc3ccccc3F)c3ccccc3n2)CC1,0.0658 µM,> 90%,Not Active,Not Active,,Not Active,Not Active,1.37 µM,,10.1%,,,
Fc1ccc(Nc2nc(N3CCOCC3)nc3ccccc23)cc1,0.235 µM,> 90%,Not Active,Not Active,,Not Active,,,,-0.57%,,,
Ic1ccc(Nc2nc(N3CCNCC3)nc3ccccc23)cc1,0.496 µM,> 90%,Not Active,Not Active,,,,,Not Active,,56.6%,,
OCCN1CCN(c2nc(Nc3ccc(Cl)cc3)c3ccccc3n2)CC1,0.109 µM,,,,,,Not Active,7.43 µM,,75.6%,53.8%,80.5%,53%
OCCN1CCN(c2nc(NCc3ccccc3)c3ccccc3n2)CC1,0.52 µM,> 90%,Not Active,Not Active,1.44 µM,Not Active,,,,,,,
COc1ccccc1Nc1nc(N2CCNCC2)nc2ccccc12,0.0458 µM,> 90%,Not Active,Not Active,,Not Active,Not Active,,,,,,
CC(C)c1ccc(Nc2nc(Nc3ccc(C(C)C)cc3)c3ccccc3n2)cc1,,5.91%,Not Active,Not Active,,Not Active,,,Not Active,,,,
CC(C)c1ccc(Nc2nc(N(C)C)nc3ccccc23)cc1,,75.1%,Not Active,Not Active,,Not Active,,,Not Active,,,,
CC(C)c1ccc(Nc2nc(N3CCN(CCO)CC3)nc3ccccc23)cc1,0.149 µM,> 90%,Not Active,Not Active,1.14 µM,,,,,,42.3%,,
COc1ccccc1Nc1nc(N2CCN(CCO)CC2)nc2ccccc12,0.146 µM,> 90%,Not Active,Not Active,,,,,,0.9%,52%,,
